Holding throughout (details): in vivo
Data set [1] relates to Mus musculus. Put plainly: Biodistribution in mice brain, after 48 hr of intravenous administrating 1-2 ug of compound (entrapped in bovine brain sphingomyelin/ cholesterol multilamellar vehicles). In kind it is ADME, organism-based. The method, boiled down: (§1)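 BALB/c mice (about 25 g), 3–5 per group, given 50–100 μL tail-vein injection of 111In-labeled conjugate entrapped in SM/CH (2:1 mol/mol) multilamellar vesicles, approx. 100 000 cpm; dose 1–2 μg phospholipid/g body weight. Killed by cervical dislocation at set times; blood, cumulative excretion and rinsed, blotted, weighed tissues γ-counted, blood background subtracted. Result is % injected dose ± SD.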

In data set [2] the test system is Mus musculus. Nature of the data set: Biodistribution in mice heart, after 12 hr of intravenous administration of compound (entrapped in bovine brain sphingomyelin/ cholesterol multilamellar vehicles). In kind it is ADME, organism-based. The essentials:
as §1

The test system of data set [3] is Mus musculus. Put plainly: Biodistribution in mice stomach, after 24 hr of intravenous administration of 1-2 ug of ofcompound (entrapped in bovine brain sphingomyelin/ cholesterol multilamellar vehicles). Type of data set: ADME, organism-based. The essentials:
(§2)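 BALB/c mice (about 25 g), groups of 2–5. Compound ¹¹¹In-loaded into SM/CH (2:1, mol/mol) multilamellar vesicles, given as a single tail-vein injection. Lipid dose was 1–2 μg phospholipid/g body weight, in 50–100 μL carrying about 100 000 cpm. Mice were killed by cervical dislocation. Organs were rinsed, blotted, weighed and γ-counted, with blood background subtracted. Values are % injected dose ± SD.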

The test system of data set [4] is Mus musculus. Nature of the data set: Biodistribution of compound in mice kidneys after 1 hr of intravenous injection. In kind it is ADME, organism-based, Kidney. The method, boiled down:
(§3)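 BALB/c mice (about 25 g), n = 4. Free ¹¹¹In- or ⁶⁷Ga-labeled compound (50–100 μL, about 100 000 cpm) was injected into a tail vein. Mice were held in separate cages and killed by cervical dislocation, with blood and cumulative excreta collected. Tissues were rinsed, blotted, weighed and γ-counted, with blood background subtracted (blood volume 8.0%). Values are % injected dose ± SD.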

For data set [5], the system named is Mus musculus. Put plainly: Biodistribution in mice blood, after 24 hr of intravenous administration of 1-2 ug of compound (entrapped in bovine brain sphingomyelin/ cholesterol multilamellar vehicles). In kind it is ADME, organism-based. The method, boiled down:
as §1

In data set [6] the test system is Mus musculus. Put plainly: Biodistribution in mice tail, after 24 hr of intravenous administration of 1-2 ug of compound (entrapped in bovine brain sphingomyelin/ cholesterol multilamellar vehicles). In kind it is ADME, organism-based. The method, boiled down: as §2
The test system of data set [7] is Mus musculus. Nature of the data set: Biodistribution in mice kidneys, after 24 hr of intravenous administration of 1-2 ug of compound (entrapped in bovine brain sphingomyelin/ cholesterol multilamellar vehicles). Type of data set: ADME, organism-based, Kidney. The method, boiled down: as §1
For data set [8], the system named is Mus musculus. Put plainly: Biodistribution of compound in mice carcass after 1 hr of intravenous injection. Type of data set: ADME, organism-based. The essentials:
as §3

“And” between values parts separate entries of the source, which are not always exact repeats. Equal values may be shown once.

On to `NCCNC(=O)CN(CCN(CCN(CC(=O)O)CC(=O)O)CC(=O)O)CC(=O)O`, for which the ID in the data set on Mus musculus [1] is 0.2%; in the data set on Mus musculus [2] it was 0%; with Mus musculus [3] it was 0.1%; in the data set with Mus musculus [4], 1.9% and 1.7%; in the data set with Mus musculus [5] it was 0.4%; in the data set with Mus musculus [6], 0.9%. In addition, the ID with Mus musculus [7] is 0.5%; in the data set on Mus musculus [8], 4.1% and 9.1%.

The record behind these values is ChEMBL document CHEMBL1124106, “Synthesis of diethylenetriaminepentaacetic acid conjugated inulin and utility for cellular uptake of liposomes” (J Med Chem, 1988).
